Compound activity deposited in PubChem BioAssay by several laboratories.
NR2E3 ag-1: NR2E3 agonists in two-hybrid cells, primary screen, cell-based, luminescence, CHO-S, Gal4-NCOR/VP16-NR2E3. Photoreceptor-specific nuclear receptor (Homo sapiens), Q9Y5X4. luciferase. inhibition of corepressor binding, % at 3.98 µM. 360,000 tested, 0.35% active;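 active = inhibition above the mean of all tested compounds plus 3 SD, cut at about 70% in these data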;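 also: 0% = DMSO with NR2E3 transfected cells and 100% = cells lacking NR2E3 construct; higher means lower luciferase signal from less NR2E3 corepressor binding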
EP2 mod: EP2 receptor modulators, cAMP readout, primary screen, cell-based, HTRF cAMP, PGE2 stimulation | EP2-expressing cells, cAMP HTRF FRET, PGE2 co-stimulation | 260,000 tested, 0.83% active | induction, % at 25 µM | Prostaglandin E2 receptor EP2 subtype (Homo sapiens), P43116;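 active = compounds whose cAMP rise, as percent of the full-agonist control response, exceeds 60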;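 also: rat C6 glioma line stably carrying human EP2 under a CMV promoter; the protocol text gives 20 µM as final concentration; 100% = response of wells given 1 µM PGE2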
Furin inh: human furin inhibitors, primary screen, biochemical, fluorescence intensity; inhibition, % at 20 µM or 30 µM; purified furin, fluorogenic substrate cleavage; 220,000 tested, 0.061% active; P09958; in the data active = inhibition above about 25%
Target sequence (P09958 108-714 limits assumed): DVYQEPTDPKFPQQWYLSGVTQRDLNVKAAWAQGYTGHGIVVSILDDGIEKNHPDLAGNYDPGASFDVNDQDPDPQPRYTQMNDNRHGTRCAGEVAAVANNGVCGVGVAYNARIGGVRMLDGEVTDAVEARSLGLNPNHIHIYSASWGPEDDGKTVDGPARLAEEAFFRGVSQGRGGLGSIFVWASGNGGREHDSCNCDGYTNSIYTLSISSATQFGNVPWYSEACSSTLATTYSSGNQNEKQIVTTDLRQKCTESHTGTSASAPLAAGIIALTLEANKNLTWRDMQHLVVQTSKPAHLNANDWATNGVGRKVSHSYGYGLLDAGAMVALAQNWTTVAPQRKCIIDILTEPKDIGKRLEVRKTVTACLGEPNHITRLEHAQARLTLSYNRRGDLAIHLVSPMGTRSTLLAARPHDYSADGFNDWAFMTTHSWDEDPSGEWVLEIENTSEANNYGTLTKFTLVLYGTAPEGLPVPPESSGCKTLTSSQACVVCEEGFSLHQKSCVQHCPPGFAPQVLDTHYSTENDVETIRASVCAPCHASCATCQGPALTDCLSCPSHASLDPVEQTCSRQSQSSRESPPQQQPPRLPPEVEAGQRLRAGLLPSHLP
GASC-1 inh: inhibitors of GASC-1 histone demethylase, primary screen, biochemical, fluorescence, DELFIA europium; Lysine-specific demethylase 4C (Homo sapiens), Q9H3R0; GST-JMJD2C(1-420) H3K9me3 demethylation; inhibition, % at 2.35 µM; 330,000 tested, 0.069% active; AID 2099, 2009;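 active = more than half of a compound's replicate wells show inhibition beyond 50%, single wells judged on their own value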;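 also: signal counts dimethyl H3K9 product captured on neutravidin plate; 0% = median of DMSO wells and 100% = 0.3 times that DMSO median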
NR2E3 ag-2: inhibitors of NR2E3-RetCOR corepressor binding, primary screen, NR2E3 agonist project, biochemical, TR-FRET, GST-NR2E3, biotin-RetCOR; Photoreceptor-specific nuclear receptor (Homo sapiens), Q9Y5X4; 1536-well; inhibition of corepressor binding, % at 4.78 µM; 320,000 tested, 0.12% active; AID 2300, 2010;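 active = percent inhibition above the cutoff of mean plus 3 SD of all tested compounds, set per screening campaign, cut at about 20% in these data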;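 also: 0% = DMSO wells and 100% = biotin wells as full block of FRET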
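System: GST-NR2E3 and biotin-RetCOR proteins; probe or stimulus: 7 nM biotin-RetCOR; doses: compound at 4.8 µM, single dose; schedule: Compound–protein incubation for 5 h at 4 °C; detection: time-resolved FRET; read-out: percent inhibition; controls: biotin wells as high control, 0.6% DMSO wells as low control; format: 1536-well plates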
EP2 antag: human EP2 receptor antagonists, primary screen, TR-FRET cAMP, C6 glioma cells. Prostaglandin E2 receptor EP2 subtype (Homo sapiens), P43116. C6 glioma cells expressing human EP2; cells stimulated with saturating PGE2. inhibition, % at 25 µM. 260,000 tested, 0.52% active;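 active = percent inhibition above 40 after rounding to a whole number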;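 also: rat C6 glioma host cells with rolipram phosphodiesterase inhibitor present; the protocol text gives 20 µM as final concentration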
* = called active by the depositor; · = not tested or not shown. Only some compounds are listed: those with a hit (about 1.3% of all), similar ones and a draw of the others.

SMILES	NR2E3 ag-1	EP2 mod	Furin inh	GASC-1 inh	NR2E3 ag-2	EP2 antag
CSc1nc2ccccc2n1Cc1c(Cl)cccc1Cl	-10.1	64.6*	-13.8	9.8	3.3	7.7
CCOC(=O)c1c(CSC(=N)N)n(-c2ccc(C)cc2)c2cc(Br)c(OC(C)=O)cc12	-29.0	-42.5	4.6	-8.0	-0.5	127.3*
Cc1cc(-c2nc(-c3ccc(C(C)(C)C)cc3)no2)no1	-65.4	-5.3	-12.3	9.7	3.9	5.7
COc1ccc2cc(C#N)c(SCC(=O)NC(C)(C)C)nc2c1	·	40.3	·	·	·	13.6
Cc1noc(C)c1COC(=O)c1ccc(F)c(S(=O)(=O)N2CCCCC2)c1	-24.9	-16.3	-19.7	-16.1	-0.1	7.6
COc1ccc(S(=O)(=O)Nc2cc(C)c(O)cc2C(C)C)cc1	20.8	16.3	-10.5	114.5	0.2	14.1
NC(=O)NC(=O)CSc1nnc(-c2ccco2)n1Cc1ccccc1	0.2	-4.5	-8.0	50.3*	-1.4	15.7
COc1cc(C(C(=O)NC2CCCCC2)N(C(=O)Cc2c[nH]c3ccccc23)c2ccccc2C)cc(OC)c1OC (stereo unspecified)	-22.1	12.9	-19.6	14.4	-1.2	9.2
CC(=O)CSc1nnc(-c2ccc3c(c2)OCO3)o1	-120.1	-14.7	-8.6	64.5	1.3	8.0
S=c1nc(Cc2ccc(Cl)cc2)[nH]c2ccccc12	23.1	19.4	-22.4	-6.1	13.6	2.9
COc1ccc(C(c2nnnn2Cc2ccc(F)cc2)N2CCC(C)CC2)c(OC)c1 (stereo unspecified)	·	20.4	·	·	·	1.1
CC1=NOC(=O)/C1=C\c1ccc(-c2ccccc2Br)o1	-19.9	14.3	-9.3	-12.4	·	43.8*
OC1C2CN3CCN(C2)CC1(Cc1ccccc1)C3 (stereo unspecified)	-23.9	-7.5	30.0*	5.9	3.6	-1.5
C/C(=N\Nc1nc(-c2ccccn2)nc2ccccc12)c1ccc(F)cc1	-2.7	12.3	-22.8	-10.1	2.1	0.7
O=C(COc1ccc(Cl)cc1Cl)NC(=O)N1CCOCC1	1.8	-4.7	35.6*	5.5	0.9	0.2
CCCC(c1nnnn1Cc1ccco1)N(Cc1cc2cc(C)cc(C)c2[nH]c1=O)C1CCCC1 (stereo unspecified)	·	33.6	·	·	·	4.0
NC(=O)CN1CCN(C(=O)Cn2c(-c3cccs3)cc3cccnc32)CC1	·	-11.6	·	·	·	8.0
O=C(NCCO)C(=O)Nc1nccs1	·	8.6	·	·	·	7.7
O=C(C[n+]1ccc2ccccc2c1)c1ccc2ccc3ccccc3c2c1	-14.2	24.5	·	·	·	59.1*
COc1ccc(OC)c(CCNC(=O)Cn2sc3nc(C)cc(C)c3c2=O)c1	·	-54.0	-22.3	5.7	2.2	111.7*
O=C(O)CSc1nc2ccccc2c2c1CCCC2	·	88.1*	·	·	·	9.0
CCSc1nc2sc3c(c2c(=O)n1C)CCCC3	·	60.8*	·	·	·	6.8
COc1ccc2cc1Oc1ccc(cc1)C[C@H]1c3cc(c(OC)cc3CCN1C)Oc1c(OC)c(OC)cc3c1[C@@H](C2)N(C)CC3	-19.0	-12.2	·	-17.6	0.5	59.5*
COc1ccc(NC(=S)Nc2cnc3ccccc3c2)c(OC)c1	-7.8	-64.1	-22.2	8.3	1.5	43.9*
CCc1nn(CC(=O)NCc2ccccn2)c(=O)c2cc3ccsc3n12	·	12.9	·	·	·	·
CCC(c1nnnn1C1CCCC1)N(Cc1ccccc1)Cc1cc2cccc(C)c2[nH]c1=O (stereo unspecified)	·	63.8*	·	·	·	25.3
C/C(N[O-])=C(\C)[N+]([O-])=[Rh][Cl].CC(=N\[O-])/C(C)=N/[O-].NC(N)=[SH+]	·	25.7	·	·	·	48.8*
C[C@H](CO)N1C[C@H](C)[C@@H](CN(C)S(=O)(=O)c2cccs2)Oc2c(NC(=O)CCC(F)(F)F)cccc2C1=O	-21.0	·	·	52.1*	·	·
Cn1cc([N+](=O)[O-])c(C(=O)n2nnc3ccccc32)n1	·	-27.4	·	·	·	10.7
COC(=O)c1cccc(NC(=S)NCCC2=CCCCC2)c1	91.0*	-28.6	-17.0	-8.1	4.3	5.0
